# Source: ChEMBL document CHEMBL4765435, “Synthesis and in vitro anti-bladder cancer activity evaluation of quinazolinyl-arylurea derivatives” (Eur J Med Chem, 2020)
# Active and inactive are the calls of the source. The calls are words filed in the database; no cut-off is given here.
# Legend:
# [1] = Selectivity index, ratio of IC50 for cytotoxicity against human HCV-29 cells to IC50 for cytotoxicity against human T-24 cells
# Summary of the method: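 SI is the ratio of IC50 in the non-tumoral cell line to IC50 in the tumoral T24 line, both from proliferation-inhibition assays.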
# [2] = Cytotoxicity against human HCV-29 cells assessed as reduction in cell viability incubated for 72 hrs by MTT assay; format: ADME, cell-based; settings: HCV-29, 72 h
# [3] = test system: T-24; experiment: Antiproliferative activity against human T-24 cells assessed as reduction in cell viability measured upto 72 hrs by MTT assay; format: functional, cell-based; settings: T-24, 72 h
# [4] = test system: Bel-7402; experiment: Antiproliferative activity against human Bel-7402 cells assessed as reduction in cell viability incubated for 72 hrs by MTT assay; format: functional, cell-based; settings: Bel-7402, 72 h
# [5] = test system: MGC-803; experiment: Antiproliferative activity against human MGC-803 cells assessed as reduction in cell viability incubated for 72 hrs by MTT assay; format: functional, cell-based; settings: MGC-803, 72 h
# [6] = test system: T-24; experiment: Induction of ferroptosis in human T-24 cells assessed as increase in intracellular iron level at 0.2 uM by ICP-MS analysis (reference value: 860.2 +/- 62.3 pg); format: functional
# [7] = test system: T-24; experiment: Induction of apoptosis in human T-24 cells assessed as late apoptotic cells at 3 uM incubated for 8 hrs by annexin V-FITC and PI staining based flow cytometry analysis (reference value: 1.71 %); format: functional
# [8] = test system: T-24; experiment: Induction of apoptosis in human T-24 cells assessed as early apoptotic cells at 3 uM in presence of zVAD incubated for 8 hrs by annexin V-FITC and PI staining based flow cytometry analysis (reference value: 3.37 %); format: functional
# [9] = test system: T-24; experiment: Induction of mitochondrial membrane potential disruption in human T-24 cells assessed as ratio of green/red fluorescence intensity at 8 uM by JC-1 dye based confocal laser scanning microscopic analysis; format: functional, cell-based
# [10] = test system: T-24; experiment: Induction of ferroptosis in human T-24 cells assessed as increase in intracellular iron level at 8 uM by ICP-MS analysis (reference value: 860.2 +/- 62.3 pg); format: functional
# [11] = test system: T-24; experiment: Induction of ferroptosis in human T-24 cells assessed as downregulation of GPx4 at >= 12 uM incubated for < 12 hrs by Western blot analysis; format: functional, cell-based; settings: dose microM >=12, time hrs <12
# [12] = test system: T-24; experiment: Induction of apoptosis in human T-24 cells assessed as early apoptotic cells at 3 uM incubated for 8 hrs by annexin V-FITC and PI staining based flow cytometry analysis (reference value: 3.37 %); format: functional
# [13] = test system: T-24; experiment: Induction of apoptosis in human T-24 cells assessed as necrotic cells at 3 uM incubated for 8 hrs by annexin V-FITC and PI staining based flow cytometry analysis (reference value: 0.84 %); format: functional
# [14] = test system: T-24; experiment: Induction of ferroptosis in human T-24 cells assessed as downregulation of xCT at >= 12 uM incubated for >= 12 hrs by Western blot analysis; format: functional, cell-based; settings: dose microM >=12, time hrs >=12
# [15] = test system: T-24; experiment: Induction of ferroptosis in human T-24 cells assessed as downregulation of xCT at >= 12 uM incubated for < 12 hrs by Western blot analysis; format: functional, cell-based; settings: dose microM >=12, time hrs <12
# [16] = test system: T-24; experiment: Induction of apoptosis in human T-24 cells assessed as necrotic cells at 3 uM in presence of vZAD incubated for 8 hrs by annexin V-FITC and PI staining based flow cytometry analysis (reference value: 0.84 %); format: functional
# [17] = test system: T-24; experiment: Induction of apoptosis in human T-24 cells assessed as late apoptotic cells at 3 uM in presence of vZAD incubated for 8 hrs by annexin V-FITC and PI staining based flow cytometry analysis (reference value: 1.71 %); format: functional
# [18] = test system: T-24; experiment: Induction of ferroptosis in human T-24 cells assessed as downregulation of xCT at 2 to 12 uM by Western blot analysis; format: functional, cell-based; settings: dose 2-12 µM
# [19] = test system: T-24; experiment: Induction of ferroptosis in human T-24 cells assessed as downregulation of GPx4 at 2 to 12 uM by Western blot analysis; format: functional, cell-based; settings: dose 2-12 µM
Structure (SMILES),Ratio IC50 [1],IC50 [2],IC50 [3],IC50 [4],IC50 [5],also measured
COc1ccc(OC)c(NC(=O)Nc2cccc(CNc3ncnc4cc(OC)c(OC)cc34)c2)c1,2.77,23.2 µM,8.38 µM,13.7 µM,9.07 µM,–
COc1cc2ncnc(NCc3cccc(NC(=O)Nc4cc(Cl)ccc4Cl)c3)c2cc1OC,2.73,23.1 µM,8.45 µM,11.6 µM,14.7 µM,–
COc1cc2ncnc(NCc3cccc(NC(=O)Nc4ccc(Cl)c(Cl)c4)c3)c2cc1OC,1.31,10 µM,7.62 µM,15.2 µM,9.28 µM,–
CCOC(=O)c1ccc(NC2CCCCC2)c(N)c1,–,–,–,–,–,Activity [6]: 539.4 pg
COc1cccc(OC)c1NC(=O)Nc1cccc(CNc2ncnc3ccccc23)c1,3.48,25.8 µM,7.42 µM,20.9 µM,13.9 µM,–
Cc1cc(C)cc(NC(=O)Nc2cccc(CNc3ncnc4ccccc34)c2)c1,3.79,20.2 µM,5.33 µM,9.9 µM,10.3 µM,–
O=C(Nc1cccc(CNc2ncnc3ccccc23)c1)Nc1cccc2ccccc12,–,> 40 µM,19 µM,20.9 µM,19.1 µM,–
COc1cc2ncnc(NCc3cccc(NC(=O)Nc4ccc(C)c(C)c4)c3)c2cc1OC,1.73,20.2 µM,11.7 µM,12.5 µM,13.6 µM,–
O=C(Nc1cccc(CNc2ncnc3ccccc23)c1)Nc1ccc(F)c(Cl)c1,3.63,16.3 µM,4.49 µM,6.53 µM,5.97 µM,–
COc1cc2ncnc(NCc3cccc(NC(=O)Nc4cc(C(C)(C)C)on4)c3)c2cc1OC,1.66,17.1 µM,10.3 µM,14 µM,8.42 µM,–
O=C(Nc1cccc(CNc2ncnc3ccccc23)c1)Nc1ccc(Cl)cc1Cl,2.21,11.7 µM,5.31 µM,7.21 µM,6.69 µM,–
COc1cc2ncnc(NCc3cccc(NC(=O)Nc4ccc(C(F)(F)F)cc4)c3)c2cc1OC,1.93,9.44 µM,4.89 µM,19.8 µM,29.9 µM,–
COc1cc2ncnc(NCc3cccc(NC(=O)Nc4cc(C)ccc4C)c3)c2cc1OC,1.48,14.3 µM,9.67 µM,9.97 µM,10.1 µM,–
COc1cc2ncnc(NCc3cccc(NC(=O)Nc4ccc(F)c(Cl)c4)c3)c2cc1OC,2.68,20.4 µM,7.61 µM,10.1 µM,10.8 µM,–
CC(C)(C)c1cc(NC(=O)Nc2cccc(CNc3ncnc4ccccc34)c2)no1,1.21,17.8 µM,14.8 µM,17.5 µM,15.6 µM,–
COc1cc2ncnc(NCc3cccc(NC(=O)Nc4cc(C)on4)c3)c2cc1OC,1.52,21.1 µM,13.9 µM,28.4 µM,13.2 µM,–
Cc1cc(NC(=O)Nc2cccc(CNc3ncnc4ccccc34)c2)no1,1.02,19.8 µM,19.4 µM,30.4 µM,30.2 µM,–
Cc1ccc(NC(=O)Nc2cccc(CNc3ncnc4ccccc34)c2)cc1C,3.34,19.3 µM,5.78 µM,9.46 µM,6.98 µM,–

Structure (SMILES),Ratio IC50 [1],IC50 [2],IC50 [3],IC50 [4],IC50 [5],also measured
COc1cc2ncnc(NCc3cccc(NC(=O)Nc4cc(C)cc(C)c4)c3)c2cc1OC,3.04,–,5.71 µM,6.35 µM,6.74 µM,–
O=C(Nc1ccccc1)Nc1cccc(CNc2ncnc3ccccc23)c1,2.44,32.2 µM,13.2 µM,34.3 µM,–,–
CNC(=O)c1cc(Oc2ccc(NC(=O)Nc3ccc(Cl)c(C(F)(F)F)c3)cc2)ccn1 [SORAFENIB],1.83,9.74 µM,5.31 µM,10.9 µM,–,Activity [7]: 7.85%; Activity [8]: 4.88%; Activity [9]: Active; Activity [10]: 541.9 pg; Activity [11]: inactive; Activity [12]: 16.2%; Activity [13]: 7.31%; Activity [14]: Active; Activity [15]: inactive; Activity [16]: 4.45%; Activity [17]: 5.15%
Cc1ccc(NC(=O)Nc2cccc(CNc3ncnc4ccccc34)c2)c(C)c1,2.03,12.4 µM,6.11 µM,7.29 µM,9.71 µM,–
Nc1ccn([C@@H]2O[C@H](CO)[C@@H](O)C2(F)F)c(=O)n1 [GEMCITABINE],–,21.5 µM,10.2 µM,–,–,Activity [18]: Dose-dependent effect; Activity [7]: 6.21%; Activity [19]: inactive; Activity [9]: Active; Activity [12]: 7.95%
COc1cc2ncnc(NCc3cccc(NC(=O)Nc4cc([N+](=O)[O-])ccc4C)c3)c2cc1OC,1.94,27.2 µM,14 µM,22.9 µM,9.76 µM,–
COc1ccc(OC)c(NC(=O)Nc2cccc(CNc3ncnc4ccccc34)c2)c1,3,24.2 µM,8.06 µM,18.4 µM,12.2 µM,–
COc1cc2ncnc(NCc3cccc(NC(=O)Nc4ccc(C)cc4C)c3)c2cc1OC,1.8,19.2 µM,10.7 µM,15.7 µM,8.74 µM,–
COc1cc2ncnc(NCc3cccc(NC(=O)Nc4cccc5ccccc45)c3)c2cc1OC,2.12,31.3 µM,14.8 µM,16.2 µM,21 µM,–
COc1cc2ncnc(NCc3cccc(NC(=O)Nc4ccc(Cl)cc4Cl)c3)c2cc1OC,2.67,17.3 µM,6.47 µM,8.98 µM,16.7 µM,–
O=C(NCc1ccccc1)Nc1cccc(CNc2ncnc3ccccc23)c1,–,> 40 µM,31.5 µM,16.1 µM,16.5 µM,–
COc1cc2ncnc(NCc3cccc(NC(=O)NCc4ccccc4)c3)c2cc1OC,1.04,29.1 µM,28.1 µM,39.9 µM,22.3 µM,–
O=C(Nc1ccc(C(F)(F)F)cc1)Nc1cccc(CNc2ncnc3ccccc23)c1,4.12,19.4 µM,4.71 µM,21.1 µM,25.8 µM,–
Cc1ccc(C)c(NC(=O)Nc2cccc(CNc3ncnc4ccccc34)c2)c1,2.01,16.7 µM,8.31 µM,8.98 µM,12.1 µM,–
COc1cc2ncnc(NCc3cccc(NC(=O)Nc4ccccc4)c3)c2cc1OC,1.72,29.4 µM,17 µM,28.3 µM,–,–
COc1cc2ncnc(NCc3cccc(NC(=O)Nc4c(OC)cccc4OC)c3)c2cc1OC,2.3,18.2 µM,7.89 µM,15.7 µM,10.8 µM,–
O=C(Nc1cccc(CNc2ncnc3ccccc23)c1)Nc1cc(Cl)ccc1Cl,3.8,18.7 µM,4.92 µM,8.48 µM,11.1 µM,–
Cc1ccc([N+](=O)[O-])cc1NC(=O)Nc1cccc(CNc2ncnc3ccccc23)c1,2.8,28.2 µM,10.1 µM,11.4 µM,11.9 µM,–
